Experimental data taken from ChEMBL document CHEMBL4257465, “Strigolactones: a plant phytohormone as novel anti-inflammatory agents” (Medchemcomm, 2018).
Activity calls are given as the source filed them. The rule behind the calls is not given here.

Assays:
RAW264.7 [1] = assay: Antiinflammatory activity in LPS-induced mouse RAW264.7 cells assessed as TNFalpha levels at 1.25 uM pretreated for 2 hrs followed by LPS stimulation and measured after 12 hrs by ELISA (reference value: 5313.7 +/- 420.9 pg/ml); type: functional
RAW264.7 [2] = assay: Antiinflammatory activity in LPS-induced mouse RAW264.7 cells assessed as TNFalpha levels at 2.5 uM pretreated for 2 hrs followed by LPS stimulation and measured after 12 hrs by ELISA (reference value: 5313.7 +/- 420.9 pg/ml); type: functional
RAW264.7 [3] = assay: Antiinflammatory activity in LPS-induced mouse RAW264.7 cells assessed as IL-6 levels at 1.25 uM pretreated for 2 hrs followed by LPS stimulation and measured after 12 hrs by ELISA (reference value: 1394 +/- 62.6 pg/ml); type: functional
Method in brief: (§1)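 RAW264.7 murine macrophages (DMEM, 10% serum, 37 °C, 5% CO2) seeded at 5 × 10^5 cells per well, pretreated 2 h with compound at 10, 5, 2.5 or 1.25 μM (DMSO 0.1% v/v), then LPS (E. coli 0127:B8) 100 ng mL−1 added. Supernatant TNF-α or IL-6 read by mouse ELISA kit after 6, 12 and 24 h. Mean ± SD, n = 3, three independent experiments.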

RAW264.7 [4] = assay: Antiinflammatory activity in LPS-induced mouse RAW264.7 cells assessed as IL-6 levels at 5 uM pretreated for 2 hrs followed by LPS stimulation and measured after 12 hrs by ELISA (reference value: 1394 +/- 62.6 pg/ml); type: functional; method in brief: as §1
RAW264.7 [5] = assay: Antiinflammatory activity in LPS-induced mouse RAW264.7 cells assessed as TNFalpha levels at 2.5 uM pretreated for 2 hrs followed by LPS stimulation and measured after 6 hrs by ELISA (reference value: 4377.1 +/- 318.6 pg/ml); type: functional; method in brief: as §1
RAW264.7 [6] = assay: Antiinflammatory activity in LPS-induced mouse RAW264.7 cells assessed as IL-6 levels at 2.5 uM pretreated for 2 hrs followed by LPS stimulation and measured after 12 hrs by ELISA (reference value: 1394 +/- 62.6 pg/ml); type: functional; method in brief: as §1
RAW264.7 [7] = assay: Antiinflammatory activity in LPS-induced mouse RAW264.7 cells assessed as IL-6 levels at 1.25 uM pretreated for 2 hrs followed by LPS stimulation and measured after 24 hrs by ELISA (reference value: 1966.6 +/- 102.3 pg/ml); type: functional; method in brief: as §1
Danio rerio = assay: In-vivo antiinflammatory activity in 4 days post fertilized zebrafish larvae harboring coronilla-eGFP/Lyc-dsRed assessed as reduction in neutrophil recruitment to wounded tail at 5 to 20 uM measured after 3 to 6 hrs by fluorescence microscopic analysis; type: functional, organism-based
Method in brief: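 Double transgenic neutrophil/macrophage reporter larvae (Coronilla-eGFP/Lyc-dsRed), 4 dpf, tail-cut. […] Neutrophils and macrophages gathering at the wound imaged by fluorescence microscopy at 3 and 6 h. 6–8 larvae per group. Uncut larvae serve as blank, untreated cut larvae as control.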

[8] = Cytotoxicity against mouse RAW264.7 cells assessed as cell viability at 10 uM after 48 hrs by MTT assay (reference value: 100%); type: cell-based; details: read-out: Activity
Method in brief: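 RAW264.7 cells seeded at 4 × 10^3 per well, cultured overnight, exposed to compound (DMSO 0.1% v/v) for 48 h. MTT 0.5 mg mL−1 added for 4 h at 37 °C, formazan dissolved in DMSO, OD570 read. Viability relative to medium-only cells set as 100%. Mean ± SD (n = 5), three independent experiments.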

RAW264.7 [9] = assay: Antiinflammatory activity in mouse RAW264.7 cells assessed as inhibition of LPS-induced NO production pretreated for 2 hrs followed by LPS stimulation measured after 24 hrs by Griess assay; type: functional, cell-based
Method in brief: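 RAW264.7 murine macrophages (DMEM, 10% serum, 37 °C, 5% CO2) seeded at 5 × 10^4 cells/well and cultured 18 h. Compounds tested at 1–100 μM (DMSO 0.1% v/v), with LPS (E. coli 0127:B8) at 100 ng mL−1. Supernatant nitrite read with Griess reagent (10 min, room temperature, OD540).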

[10] = target: Transcription factor p65 (Mus musculus) (UniProt Q04207); assay: Inhibition of LPS-induced NFkappaB p65 phosphorylation in mouse RAW264.7 cells after 4 hrs by Western blot analysis; type: cell-based
Method in brief: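 RAW264.7 cells at 2 × 10^6 per well given fresh medium with compound (10, 5, 2.5, 1.25 μM) plus LPS 500 ng mL−1 for 4 h. Lysed in IP buffer with 1 mM PMSF, protein by BCA. Run on 12.5% SDS-PAGE and blotted. Phospho and total ERK1/2 (Thr202/Tyr204), p38 (Thr180/Tyr182), IκBα (Ser32/36) and NF-κB p65 detected by ECL. Mean ± SD, n = 3.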

RAW264.7 [11] = assay: Antiinflammatory activity in LPS-induced mouse RAW264.7 cells assessed as TNFalpha levels at 10 uM pretreated for 2 hrs followed by LPS stimulation and measured after 12 hrs by ELISA (reference value: 5313.7 +/- 420.9 pg/ml); type: functional; method in brief: as §1
RAW264.7 [12] = assay: Antiinflammatory activity in LPS-induced mouse RAW264.7 cells assessed as TNFalpha levels at 5 uM pretreated for 2 hrs followed by LPS stimulation and measured after 24 hrs by ELISA (reference value: 9653.7 +/- 377.3 pg/ml); type: functional; method in brief: as §1

Sequence of Transcription factor p65 (Mus musculus) (Q04207 whole entry): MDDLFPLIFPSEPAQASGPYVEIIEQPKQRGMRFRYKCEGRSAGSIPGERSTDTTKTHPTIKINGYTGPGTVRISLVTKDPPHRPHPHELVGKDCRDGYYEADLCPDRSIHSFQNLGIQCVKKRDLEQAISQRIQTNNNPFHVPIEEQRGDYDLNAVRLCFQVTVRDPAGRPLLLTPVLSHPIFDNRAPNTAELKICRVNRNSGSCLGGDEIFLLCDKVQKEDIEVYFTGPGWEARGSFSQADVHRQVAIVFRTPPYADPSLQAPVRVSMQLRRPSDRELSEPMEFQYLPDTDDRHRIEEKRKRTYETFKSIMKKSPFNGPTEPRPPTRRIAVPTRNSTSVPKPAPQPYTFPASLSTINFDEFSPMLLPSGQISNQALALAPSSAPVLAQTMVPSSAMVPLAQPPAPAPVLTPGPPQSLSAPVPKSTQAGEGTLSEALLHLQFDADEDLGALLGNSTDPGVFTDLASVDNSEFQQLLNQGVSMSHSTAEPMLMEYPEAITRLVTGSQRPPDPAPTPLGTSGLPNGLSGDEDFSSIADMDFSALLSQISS

Row | Structure (SMILES) | Activity (RAW264.7 [1]) [pg/mL] | Activity (RAW264.7 [2]) [pg/mL] | Activity (RAW264.7 [3]) [pg/mL] | Activity (RAW264.7 [4]) [pg/mL] | Activity (RAW264.7 [5]) [pg/mL] | Activity (RAW264.7 [6]) [pg/mL] | Activity (RAW264.7 [7]) [pg/mL] | Activity (Danio rerio) | viability at 48 h, 10 µM [8] [%] | IC50 (RAW264.7 [9]) [µM] | inhibition [10] | Activity (RAW264.7 [11]) [pg/mL] | Activity (RAW264.7 [12]) [pg/mL]
1 | CC1=C[C@@H](O/C=C2/C(=O)O[C@H]3c4ccccc4C[C@@H]23)OC1=O | 5319.6 | 5212.4 | 1374.3 | 1177 | 4307.9 | 1296 | 1936.5 | Active | 99.2 | 3.51 | Dose-dependent effect | 4721.3 | 9318.5
2 | CC1=C[C@H](O/C=C2/C(=O)O[C@@H]3c4ccccc4C[C@H]23)OC1=O | 5303.7 | 5186.9 | 1351.9 | 1090.7 | 4276.9 | 1267.7 | 1892.3 | Active | 100 | 3.14 | Dose-dependent effect | 4685.5 | 9085.5
